Among the data in ChEMBL document CHEMBL4376814, “Novel cyclin-dependent kinase 9 (CDK9) inhibitor with suppression of cancer stemness activity against non-small-cell lung cancer” (Eur J Med Chem, 2019) are inhibition values, retold here.

In experiment [1] the target is T1, CDK6/cyclin D3 (Homo sapiens) (UniProt P30281+Q00534). As to the kind of experiment: Inhibition of recombinant full-length human CDK6/cyclinD3 at 1 uM using histone H1 as substrate measured after 40 mins in presence of [gamma33P]ATP by scintillation counting method relative to control. In kind it is protein-complex assay. A digest of the protocol:
(§1)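 Percent inhibition of kinase activity at a single compound concentration, measured by the outsourced Eurofins KinaseProfiler panel. Values are the mean of two independent experiments.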

The test system of experiment [2] is A549. As to the kind of experiment: Antiproliferative activity against human A549 cells assessed as inhibition of cell viability at 10 uM after 72 hrs by CCK-8 assay relative to control. The conditions noted are these: A549, 72 h. The format is functional. A digest of the protocol: (§2)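 Single-concentration viability screen using CCK-8. Cells were seeded at 3000/well and treated for 72 h. A450 read after 1-4 h with reagent. Percent inhibition calculated against untreated control and blank wells as (Ac−As)/(Ac−Ab)×100%.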

Experiment [3] concerns the target T2, CDK9/cyclin T1 (Homo sapiens) (UniProt O60563+P50750). Kind of experiment: Inhibition of recombinant full-length human CDK9/cyclinT1 at 1 uM using KTFCGTPEYLAPEVRREPRILSEEEQEMFRDFDYIADWC peptide as substrate measured after 40 mins in presence of [gamma33P]ATP by scintillation counting method relative to control. In kind it is protein-complex assay. The essentials:
as §1

In experiment [4] the target is T1, CDK6/cyclin D3 (Homo sapiens). As to the kind of experiment: Inhibition of recombinant full-length human CDK6/cyclinD3 at 500 nM using histone H1 as substrate measured after 40 mins in presence of [gamma33P]ATP by scintillation counting method relative to control. In kind it is protein-complex assay. The essentials:
as §1

Experiment [5] addresses T3, CDK4/Cyclin D3 (Homo sapiens) (UniProt P11802+P30281). Kind of experiment: Inhibition of recombinant full-length human CDK4/cyclinD3 at 1 uM using Rb fragment as substrate measured after 40 mins in presence of [gamma33P]ATP by scintillation counting method relative to control. The format is protein-complex assay. The essentials:
as §1

The subject of experiment [6] is A549. As to the kind of experiment: Antiproliferative activity against human A549 cells assessed as inhibition of cell viability at 1 uM after 72 hrs by CCK-8 assay relative to control. The format is functional. The conditions noted are these: A549, 72 h. The essentials: as §2
Experiment [7] deals with T3, CDK4/Cyclin D3 (Homo sapiens). Kind of experiment: Inhibition of recombinant full-length human CDK4/cyclinD3 at 500 nM using Rb fragment as substrate measured after 40 mins in presence of [gamma33P]ATP by scintillation counting method relative to control. The format is protein-complex assay. The essentials: as §1
The target of experiment [8] is T2, CDK9/cyclin T1 (Homo sapiens). Kind of experiment: Inhibition of recombinant full-length human CDK9/cyclinT1 at 500 nM using KTFCGTPEYLAPEVRREPRILSEEEQEMFRDFDYIADWC peptide as substrate measured after 40 mins in presence of [gamma33P]ATP by scintillation counting method relative to control. The format is protein-complex assay. A digest of the protocol: as §1
For experiment [9], the system named is NCI-H1299. As to the kind of experiment: Antiproliferative activity against human H1299 cells assessed as inhibition of cell viability at 10 uM after 72 hrs by CCK-8 assay relative to control. The format is functional. As to conditions: NCI-H1299, 72 h. The essentials: as §2
Background: Tetrazolium assays rely on reduction of a dye to a coloured formazan, in cell work by metabolically active cells.

For experiment [10], the system named is NCI-H1299. Kind of experiment: Antiproliferative activity against human H1299 cells assessed as inhibition of cell viability at 1 uM after 72 hrs by CCK-8 assay relative to control. The format is functional. The conditions noted are these: NCI-H1299, 72 h. The essentials:
as §2

Activity calls are given as the source filed them. The rule behind the calls is not given here.

As for `CN(C)C(=O)c1cc2cnc(Nc3ccc(S(=O)(=O)NCCCCCN=C=S)cc3)nc2n1C1CCCC1`, the inhibition – broadly, the relative decrease from the control value, in per cent – in experiment [1] was found to be 89%; in [3] it was 98%; in [4] it was 51%; in experiment [5] it was 91%; in [7] it was 85%; in experiment [8] it was 95%. Moreover, the results for the inhibition at 10 µM in [2] and in experiment [9] were 102% and 83.4%, respectively. For the same molecule, the inhibition at 1 µM in [6] came to 56.6%; in experiment [10] it was 52.1%.

As to `CN(C)C(=O)c1cc2cnc(NNC(=O)CCCCCCCN=C=S)nc2n1C1CCCC1`, in [1], the inhibition result was “inactive”. Also, the figures for the inhibition in experiment [3] and in experiment [5] were 17% and 14%, respectively.

For `CN(C)C(=O)c1cc2cnc(Nc3ccc(NC(=O)CCCCCN=C=S)cc3)nc2n1C1CCCC1`, the inhibition in experiment [1] was 90%; in [3], 97%; in experiment [4] it was 64%; in [5], 96%; in [7], 99%; in experiment [8], 99%. The inhibition at 10 µM in experiment [2] is 100%; in experiment [9] it was 85%. The values for the inhibition at 1 µM in experiment [6] and in experiment [10] were 56.1% and 34.3%, respectively.

As to `O=C(CCCCCCCN=C=S)Nc1ccc(Nc2ncc3nnn(C4CCCC4)c3n2)cc1`, the inhibition stood at 42% in experiment [1], 78% in experiment [3], 19% in [5] and 34% in experiment [8].

Regarding `CN(C)C(=O)c1cc2cnc(Nc3ccc(C(=O)NCCCCCN=C=S)cc3)nc2n1C1CCCC1`, the inhibition is 94% in [1]; 97% in experiment [3]; 79% in [4]; 97% in experiment [5]; 101% in [7]; 97% in experiment [8]. For the same molecule, the inhibition at 10 µM came to 100% in experiment [2] and 76.5% in experiment [9]. The values for the inhibition at 1 µM in experiment [6] and in [10] were 29.3% and 50.3%, respectively.

For the molecule `CN(C)C(=O)c1cc2cnc(Nc3ccc(C(=O)NCCCCCCN=C=S)cn3)nc2n1C1CCCC1`, the inhibition is 82% in experiment [1]; 73% in [3]; 52% in experiment [4]; 95% in experiment [5]; 93% in [7]; 27% in [8].

Consider `CN(C)C(=O)c1cc2cnc(Nc3ccc(N4CCN(C(=O)CCCCCCCN=C=S)CC4)cn3)nc2n1C1CCCC1`, for which the inhibition in experiment [1] was 93%; in [3] it was 58%; in experiment [4] it was 62%; in experiment [5] it was 98%; in experiment [7], 91%; in experiment [8], 3%.

In the case of `CN(C)C(=O)c1cc2cnc(Nc3ccc(C(=O)NCCCCCCCN=C=S)cn3)nc2n1C1CCCC1`, the inhibition in experiment [1] was 64%; in [3], 73%; in [4], 46%; in [5] it was 84%; in experiment [7], 91%; in [8] it was 18%.

Regarding `CN(C)C(=O)c1cc2cnc(Nc3ccc(NC(=O)CCCCCCCN=C=S)c(F)c3)nc2n1C1CCCC1`, the inhibition in experiment [1] was 69%; in [3], 87%; in [4], 51%; in experiment [5] it was 86%; in experiment [7] it was 75%; in experiment [8], 76%.

Take `CN(C)C(=O)c1cc2cnc(Nc3ccc(C(=O)NCCCCCCN=C=S)cc3)nc2n1C1CCCC1`: the inhibition in experiment [1] came out at 92%; in experiment [3], 96%; in experiment [4], 63%; in experiment [5] it was 98%; in experiment [7], 101%; in [8], 67%. Further, the inhibition at 10 µM in experiment [2] was determined as 100%; in [9], 85%. The inhibition at 1 µM in experiment [6] was determined as 35.8%; in experiment [10], 49.4%.

For `CN(C)C(=O)c1cc2cnc(Nc3ccc(S(=O)(=O)NCCCN=C=S)cc3)nc2n1C1CCCC1`, the inhibition in experiment [1] was 89%; in [3] it was 97%; in [4], 59%; in experiment [5] it was 90%; in [7] it was 85%; in [8] it was 96%. Moreover, the inhibition at 10 µM is 102% in [2] and 72.8% in experiment [9]. The figures for the inhibition at 1 µM in experiment [6] and in [10] were 58.9% and 41.3%, respectively.

With `CN(C)C(=O)c1cc2cnc(Nc3ccc(C(=O)NCCCCN=C=S)cc3)nc2n1C1CCCC1`, the inhibition worked out at 93% in [1]; 99% in experiment [3]; 79% in experiment [4]; 98% in experiment [5]; 99% in [7]; 98% in experiment [8]. Besides, the inhibition at 10 µM was found to be 102% in [2] and 74.2% in experiment [9]. Further, the inhibition at 1 µM was determined as 30.2% in [6] and 55.2% in experiment [10].

In the case of `CN(C)C(=O)c1cc2cnc(Nc3ccc(C(=O)NCCCCCCN=C=S)cc3O)nc2n1C1CCCC1`, the inhibition in [1] was found to be 47%; in experiment [3], 81%; in experiment [5], 45%; in [8] it was 5%.

For `CN(C)C(=O)c1cc2cnc(Nc3ccc(S(=O)(=O)NCCCCN=C=S)cc3)nc2n1C1CCCC1`, the inhibition in experiment [1] came out at 92%; in experiment [3], 98%; in [4], 64%; in experiment [5], 90%; in experiment [7] it was 91%; in experiment [8] it was 99%. Also, the inhibition at 10 µM in [2] is 101%; in [9], 72.7%. In addition, the inhibition at 1 µM is 39.4% in experiment [6] and 29.9% in experiment [10].

With `CN(C)C(=O)c1cc2cnc(Nc3ccc(NC(=O)CCCN=C=S)cc3)nc2n1C1CCCC1`, the inhibition was determined as 93% in experiment [1]; 98% in [3]; 70% in [4]; 98% in experiment [5]; 99% in experiment [7]; 99% in experiment [8]. The inhibition at 10 µM in [2] is 102%; in experiment [9], 78.8%. The inhibition at 1 µM in [6] is 56.1%; in experiment [10] it was 39.7%.

Regarding `CN(C)C(=O)c1cc2cnc(Nc3ccc(N=C=S)cc3)nc2n1C1CCCC1`, the inhibition stood at 72% in experiment [1]; 96% in [3]; 43% in experiment [4]; 94% in experiment [5]; 89% in experiment [7]; 93% in experiment [8]. Also, the inhibition at 10 µM in experiment [2] worked out at 97.9%; in experiment [9] it was 83.7%. Further, the inhibition at 1 µM turned out to be 44.4% in experiment [6] and 46.9% in experiment [10].

On to `CN(C)C(=O)c1cc2cnc(Nc3ccc(C(=O)NCCCCCCCN=C=S)cc3O)nc2n1C1CCCC1`, for which the inhibition in experiment [1] stood at 42%; in [3], 84%; in [5], 37%; in experiment [8], 7%.

Take `CN(C)C(=O)c1cc2cnc(Nc3ccc(C(=O)NCCCN=C=S)cn3)nc2n1C1CCCC1`: the inhibition in experiment [1] was found to be 89%; in [3], 84%; in experiment [4], 54%; in [5] it was 95%; in experiment [7], 92%; in [8], 40%.

Take `CN(C)C(=O)c1cc2cnc(Nc3ccc(C(=O)NCCCCN=C=S)cn3)nc2n1C1CCCC1`: the inhibition in [1] came to 88%; in experiment [3] it was 85%; in experiment [4], 53%; in [5], 95%; in [7] it was 91%; in experiment [8], 41%.

Take `CN(C)C(=O)c1cc2cnc(Nc3ccccc3NC(=O)CCCCCCCN=C=S)nc2n1C1CCCC1`: the values for the inhibition in experiment [1], in experiment [3] and in [5] were 1%, 11% and 14%, respectively.

With `CN(C)C(=O)c1cc2cnc(Nc3ccc(NC(=O)CCCCCCCN=C=S)cc3C(F)(F)F)nc2n1C1CCCC1`, the inhibition in [1] was found to be 1%; in [3], 72%; in experiment [5], 63%; in [8], 79%.

On to `CN(C)C(=O)c1cc2cnc(Nc3ccc(C(=O)NCCCCCN=C=S)cn3)nc2n1C1CCCC1`, for which the inhibition in experiment [1] is 87%; in [3], 87%; in experiment [4] it was 55%; in experiment [5], 94%; in experiment [7] it was 94%; in experiment [8], 37%.
